Test results reported in article PMC5668642 (Biochemistry and Biophysics Reports, 2015).

Assays:
[1] = target: T1, PLCδ1-PH domain (Rattus norvegicus, UniProt P10688); test: Competitive surface plasmon resonance assay, PI; type: binding; settings: for inhibition at 5 µM: pH 7.4, read-out: Relative inhibitory activity (%), PI(4,5)P2/PLCδ1-PH
T1 sequence (P10688 1-131): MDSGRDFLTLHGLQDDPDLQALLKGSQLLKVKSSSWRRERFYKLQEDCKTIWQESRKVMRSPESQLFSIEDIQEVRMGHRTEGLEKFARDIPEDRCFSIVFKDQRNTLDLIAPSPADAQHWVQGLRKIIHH
Outline: (§1)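 L1 chip, 25 °C, 20 mM HEPES pH 7.4, 0.16 M KCl, 30 µL/min. Active surface PC/PE/PS/PIP (57:20:20:3): PI(4,5)P2 for rat PLCδ1-PH (1-131), PI(3,4,5)P3 for human AKT1-PH (1-121) and mouse GRP1-PH (1-127), PI(3,4)P2 for human TAPP1-PH (180-305). BSA-blocked PC/PE/PS reference. Domain (500 nM) preincubated 30 min with compound (0–20 or 0–200 µM). % inhibition from RU at 180 s; IC50 by Langmuir fit; triplicates.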

[2] = target: TAPP1-PH domain (Homo sapiens, UniProt Q9HB21); test: Competitive surface plasmon resonance assay, PI; type: binding; settings: for inhibition at 5 µM: read-out: Relative inhibitory activity (%), PI(3,4)P2/TAPP1-PH
Outline: as §1

[3] = target: T2, AKT1-PH domain (Homo sapiens, UniProt P31749); test: Competitive surface plasmon resonance assay, PI; type: binding; settings: for inhibition at 5 µM: read-out: Relative inhibitory activity (%), PI(3,4,5)P3/AKT1-PH
Outline: as §1

[4] = target: T3, GRP1-PH domain (Mus musculus, UniProt O08967); test: Competitive surface plasmon resonance assay, PI; type: binding; settings: for inhibition at 5 µM: read-out: Relative inhibitory activity (%), PI(3,4,5)P3/GRP1-PH
T3 sequence (O08967 264-380 limits assumed): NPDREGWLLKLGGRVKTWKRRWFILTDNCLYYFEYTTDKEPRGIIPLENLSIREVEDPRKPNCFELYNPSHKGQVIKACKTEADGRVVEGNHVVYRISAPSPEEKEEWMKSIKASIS
Outline: as §1

[5] = target: T1, PLCδ1-PH domain; test: Competitive protein-to-membrane FRET displacement assay; type: binding
Outline: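 Rat PLCδ1-PH (1-131) is prebound to excess PC/PE/PS/dPE/PI(4,5)P2 (56:20:20:1:3) vesicles (100 µM total lipid) in 20 mM Tris pH 7.4, 0.16 M NaCl, at room temperature. Compound is titrated 0–70 µM. Protein-to-membrane FRET is read at ex 280/em 505 nm, corrected for PC/PE/PS/dPE (59:20:20:1) vesicles, dilution and dPE background. Apparent KI comes from a nonlinear least-squares fit.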

[6] = target: T1, PLCδ1-PH domain; test: Liposome pull-down assay, PI; type: binding; settings: protein 50 μM; compound 100 μM; PC/PE/PS/PI(4,5)P2 (57:20:20:3)
Outline: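 Sucrose-loaded PC/PE/PS/PI(4,5)P₂ vesicles made by sonication and extrusion, pelleted at 100,000g, and resuspended in 20 mM Tris pH 7.4 with 100 mM KCl and 5 mM MgCl₂. Rat PLCδ1-PH domain incubated with vesicles (40 µg in 100 µL) for 30 min with 0.3 mg/mL BSA, with or without test compound; PC/PE/PS vesicles as control. Spun at 100,000g for 30 min at 4 °C; supernatant and pellet run on Coomassie-stained SDS-PAGE.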

[7] = target: T2, AKT1-PH domain; test: Liposome pull-down assay, PI; type: binding; settings: protein 50 μM; compound 100 μM; PC/PE/PS/PI(3,4,5)P3 (57:20:20:3)
Outline: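 Human AKT1-PH (1-121) is incubated 30 min with 40 µg sucrose-loaded, sonicated/extruded vesicles (± compound) in 20 mM Tris pH 7.4, 100 mM KCl, 5 mM MgCl2, 0.3 mg/mL BSA. Vesicles were pelleted beforehand at 100,000g, 4 °C. Bound and free protein are separated at 100,000g, 30 min, 4 °C. Supernatant and pellet are run on Coomassie-stained SDS-PAGE.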

[8] = tested on: GFP-tagged PLCδ1-PH domain in A549 cells; test: Cellular translocation of GFP-tagged PLCδ1-PH domain; type: cell-based, Human; settings: 0–100 μM, 30 min
Outline: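 A549 cells grown on coverslips in RPMI-1640 with 10% heat-inactivated FBS and penicillin/streptomycin at 37 °C, 5% CO₂. Transfected 24 h after seeding with GFP-PLCδ1-PH using polyethylenimine in Opti-MEM, then returned to complete medium after 24 h. Cells washed into serum-free medium and exposed to test compound (5–100 µM; DMSO <5%) for 30 min. PBS-washed, fixed in 4% paraformaldehyde for 15 min, and imaged by confocal at 488 nm excitation.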

[9] = target: T1, PLCδ1-PH domain; test: Isothermal titration calorimetry, PLCδ1-PH domain; type: binding; settings: 25 °C; 20 mM HEPES pH 7.4, 0.16 M KCl
Outline: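 Rat PLCδ1-PH domain (residues 1–131, E. coli BL21-DE3) at 200 μM, dialysed into 20 mM HEPES pH 7.4 with 0.16 M KCl. Titrated at 25 °C, 500 rpm, with 20 × 2 µL injections at 2.0 min intervals of test compound (2 mM) dissolved in the final dialysate. ΔG derived as ΔH − TΔS.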

[10] = target: T2, AKT1-PH domain; test: Isothermal titration calorimetry, AKT1-PH domain; type: binding; settings: 25 °C
Outline: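 Human AKT1-PH domain (residues 1–121, E. coli BL21-DE3) in the sample cell at 25 °C, 500 rpm. Titrated with 20 × 2 µL injections of test compound (2 mM) at 2.0 min intervals. ΔG derived as ΔH − TΔS.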

[11] = target: T1, PLCδ1-PH domain; test: Circular dichroism of PLCδ1-PH domain with compounds; settings: PLCδ1-PH 1 μM; 10 mM phosphate, 10 mM NaCl, pH 7.2
Outline: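 Rat PLCδ1-PH domain (residues 1-131, expressed in E. coli BL21-DE3) is scanned by far-UV CD from 190 to 245 nm, alone and with test compounds present.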

T2 sequence (P31749 1-121): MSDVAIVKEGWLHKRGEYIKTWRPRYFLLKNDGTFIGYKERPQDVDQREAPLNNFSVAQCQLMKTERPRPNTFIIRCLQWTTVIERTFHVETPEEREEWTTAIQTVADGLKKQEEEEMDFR
Chain of TAPP1-PH domain (Q9HB21 180-305): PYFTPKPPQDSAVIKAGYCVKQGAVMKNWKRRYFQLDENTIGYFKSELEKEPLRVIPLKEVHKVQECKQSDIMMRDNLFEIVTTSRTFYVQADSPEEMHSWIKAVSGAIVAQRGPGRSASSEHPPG

With Cn1cc(CO)nn1 [(1-methyl-1H-1,2,3-triazol-4-yl)methanol, reference compound] the “Effect on PLCδ1-PH domain binding to PC/PE/PS/PI(4,5)P2 liposome” value ([1]; competitive SPR, negative control, data not shown) was “did not affect”.
In the case of O=[N+]([O-])c1ccc(Cn2cc(CO)nn2)cc1 [CIP-1], the IC50 [1] is reported as 113 ± 7 nM, the inhibition at 5 µM [1] is reported as 83 ± 4% and the IC50 [2] is reported as 647 ± 33 nM. The inhibition at 5 µM [2] was 18 ± 2%, the IC50 [3] was 175 ± 21 nM and the inhibition at 5 µM [3] was 44 ± 2%. For the same compound, the IC50 [4] was 145 ± 11 nM, the inhibition at 5 µM [4] was 56 ± 3% and the Ki [5] was 60400 nM. The “Inhibition of PLCδ1-PH domain binding to PI(4,5)P2 containing liposomes (SDS-PAGE)” value [6] was “not that efficient in displacing the PLCδ1-PH domain”, the “Inhibition of PI(3,4,5)P3/AKT1-PH domain interaction (SDS-PAGE)” value [7] was “more strongly than compound CIP-4” and the “Displacement of PLCδ1-PH domain from plasma membrane (confocal images)” value [8] was “extent of displacement of PLCδ1-PH domain from PM is lowered”. The “ITC titration behaviour with PLCδ1-PH domain” value [9] was “exothermic reaction with one-step binding mechanism”, the “ITC titration behaviour with AKT1-PH domain” value [10] was “exothermic reaction with two-step binding mechanism” and the “Change in secondary structural pattern of PLCδ1-PH domain (far UV-CD)” value [11] was “almost no change”.
Compound OCc1cn(Cc2ccccc2)nn1 [CIP-2] has an IC50 [1] of 159 ± 11 nM, an inhibition at 5 µM [1] of 62 ± 3% and an IC50 [2] of 106 ± 8 nM. It also gave an inhibition at 5 µM [2] of 41 ± 4%, an IC50 [3] of 315 ± 32 nM and an inhibition at 5 µM [3] of 55 ± 2%. It also gave an IC50 [4] of 216 ± 9 nM and an inhibition at 5 µM [4] of 58 ± 5%.
CCOC(=O)Cn1cc(CO)nn1 [CIP-3] gave an inhibition at 5 µM [3] of 4 ± 1%.
